Data: ChEMBL document CHEMBL4689842, “EUbOPEN Chemogenomics Library wave 1” (2021)
“And” between values parts separate entries of the source, which are not always exact repeats. Identical values can stand only once.

System: Fibroblast
Experiment: Multiplex assay against human fibroblast
Assay type: toxicity, cell-based
How it was run: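 Four dyes were applied at seeding to live cells: Hoechst33342, BioTracker Green Microtubule Cytoskeleton Dye, MitoTracker Red and Annexin V Alexa Fluor 680. Imaging after compound addition used a CQ1 microscope at 37°C and 5% CO2. CellPathfinder machine-learning gating then sorted cells into Hoechst high-intensity objects or normal cells, normal cells into healthy, pyknosed or fragmented nuclei, and pyknosed cells into mitotic or apoptotic, with tubulin, mitochondrial-mass and membrane-permeability phenotypes given as per cents of healthy-nucleus cells.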

[1] = 12 h, 1 µM, compound concentration 1 uM, replicate 1
[2] = 12 h, 1 µM, compound concentration 1 uM, replicate 2
[3] = 12 h, 10 µM, compound concentration 10 uM, replicate 1
[4] = 12 h, 10 µM, compound concentration 10 uM, replicate 2
[5] = 24 h, 1 µM, compound concentration 1 uM, replicate 1
[6] = 24 h, 1 µM, compound concentration 1 uM, replicate 2
[7] = 24 h, 10 µM, compound concentration 10 uM, replicate 1
[8] = 24 h, 10 µM, compound concentration 10 uM, replicate 2
[9] = 48 h, 1 µM, compound concentration 1 uM, replicate 1
[10] = 48 h, 1 µM, compound concentration 1 uM, replicate 2
[11] = 48 h, 10 µM, compound concentration 10 uM, replicate 1
[12] = 48 h, 10 µM, compound concentration 10 uM, replicate 2

C[C@@H](NCCCc1cccc(C(F)(F)F)c1)c1cccc2ccccc12.Cl [CINACALCET HYDROCHLORIDE]
Population Apoptotic (%) [1]: 59%
Population Fragmented Nuclei (%) [1]: 22%
Population Healthy Nuclei (%) [1]: 46%
Population Hoechst High Intensity Objects (%) [1]: 16%
Population Membrane Permeable-Phenotype (%) [1]: 12%
Population Mitochondria Different-Phenotype (%) [1]: 14%
Population Mitotic Cells (%) [1]: 40%
Population Normal (%) [1]: 84%
Population Pyknosed Nuclei (%) [1]: 30%
Population Tubulin-Different-Phenotype (%) [1]: 57%
Total Cell Count [1]: 125
Population Apoptotic (%) [2]: 33%
Population Fragmented Nuclei (%) [2]: 10%
Population Healthy Nuclei (%) [2]: 76%
Population Hoechst High Intensity Objects (%) [2]: 9%
Population Membrane Permeable-Phenotype (%) [2]: 11%
Population Mitochondria Different-Phenotype (%) [2]: 22%
Population Mitotic Cells (%) [2]: 66%
Population Normal (%) [2]: 90%
Population Pyknosed Nuclei (%) [2]: 12%
Population Tubulin-Different-Phenotype (%) [2]: 36%
Total Cell Count [2]: 52
Population Apoptotic (%) [3]: 57%
Population Fragmented Nuclei (%) [3]: 33%
Population Healthy Nuclei (%) [3]: 35%
Population Hoechst High Intensity Objects (%) [3]: 11%
Population Membrane Permeable-Phenotype (%) [3]: 4%
Population Mitochondria Different-Phenotype (%) [3]: 73%
Population Mitotic Cells (%) [3]: 42%
Population Normal (%) [3]: 88%
Population Pyknosed Nuclei (%) [3]: 30%
Total Cell Count [3]: 155
Population Apoptotic (%) [4]: 88%
Population Fragmented Nuclei (%) [4]: 20%
Population Healthy Nuclei (%) [4]: 23%
Population Hoechst High Intensity Objects (%) [4]: 7%
Population Membrane Permeable-Phenotype (%) [4]: 33%
Population Mitochondria Different-Phenotype (%) [4]: 93%
Population Mitotic Cells (%) [4]: 11%
Population Normal (%) [4]: 92%
Population Pyknosed Nuclei (%) [4]: 55%
Population Tubulin-Different-Phenotype (%) [4]: 93%
Total Cell Count [4]: 68
Population Apoptotic (%) [5]: 38%
Population Fragmented Nuclei (%) [5]: 25%
Population Healthy Nuclei (%) [5]: 50%
Population Hoechst High Intensity Objects (%) [5]: 15%
Population Membrane Permeable-Phenotype (%) [5]: 16%
Population Mitochondria Different-Phenotype (%) [5]: 12%
Population Mitotic Cells (%) [5]: 61%
Population Normal (%) [5]: 84%
Population Pyknosed Nuclei (%) [5]: 24%
Population Tubulin-Different-Phenotype (%) [5]: 65%
Total Cell Count [5]: 128
Population Apoptotic (%) [6]: 36%
Population Fragmented Nuclei (%) [6]: 8%
Population Healthy Nuclei (%) [6]: 69%
Population Hoechst High Intensity Objects (%) [6]: 7%
Population Membrane Permeable-Phenotype (%) [6]: 5%
Population Mitochondria Different-Phenotype (%) [6]: 26%
Population Mitotic Cells (%) [6]: 63%
Population Normal (%) [6]: 92%
Population Pyknosed Nuclei (%) [6]: 22%
Population Tubulin-Different-Phenotype (%) [6]: 17%
Total Cell Count [6]: 53
Population Apoptotic (%) [7]: 65%
Population Fragmented Nuclei (%) [7]: 35%
Population Healthy Nuclei (%) [7]: 35%
Population Hoechst High Intensity Objects (%) [7]: 11%
Population Membrane Permeable-Phenotype (%) [7]: 10%
Population Mitochondria Different-Phenotype (%) [7]: 71%
Population Mitotic Cells (%) [7]: 34%
Population Normal (%) [7]: 88%
Population Pyknosed Nuclei (%) [7]: 28%
Population Tubulin-Different-Phenotype (%) [7]: 89%
Total Cell Count [7]: 208
Population Apoptotic (%) [8]: 92%
Population Fragmented Nuclei (%) [8]: 15%
Population Healthy Nuclei (%) [8]: 32%
Population Hoechst High Intensity Objects (%) [8]: 24%
Population Membrane Permeable-Phenotype (%) [8]: 52%
Population Mitochondria Different-Phenotype (%) [8]: 88%
Population Mitotic Cells (%) [8]: 7%
Population Normal (%) [8]: 75%
Population Pyknosed Nuclei (%) [8]: 51%
Population Tubulin-Different-Phenotype (%) [8]: 82%
Total Cell Count [8]: 69
Population Apoptotic (%) [9]: 46%
Population Fragmented Nuclei (%) [9]: 33%
Population Healthy Nuclei (%) [9]: 52%
Population Hoechst High Intensity Objects (%) [9]: 19%
Population Membrane Permeable-Phenotype (%) [9]: 16%
Population Mitochondria Different-Phenotype (%) [9]: 5%
Population Mitotic Cells (%) [9]: 53%
Population Normal (%) [9]: 80%
Population Pyknosed Nuclei (%) [9]: 14%
Population Tubulin-Different-Phenotype (%) [9]: 40%
Total Cell Count [9]: 130
Population Apoptotic (%) [10]: 66%
Population Fragmented Nuclei (%) [10]: 50%
Population Healthy Nuclei (%) [10]: 47%
Population Hoechst High Intensity Objects (%) [10]: 10%
Population Membrane Permeable-Phenotype (%) [10]: 15%
Population Mitochondria Different-Phenotype (%) [10]: 4%
Population Mitotic Cells (%) [10]: 33%
Population Normal (%) [10]: 89%
Population Pyknosed Nuclei (%) [10]: 1%
Population Tubulin-Different-Phenotype (%) [10]: 58%
Total Cell Count [10]: 169
Population Apoptotic (%) [11]: 90%
Population Fragmented Nuclei (%) [11]: 42%
Population Healthy Nuclei (%) [11]: 36%
Population Hoechst High Intensity Objects (%) [11]: 13%
Population Membrane Permeable-Phenotype (%) [11]: 5%
Population Mitochondria Different-Phenotype (%) [11]: 68%
Population Mitotic Cells (%) [11]: 10%
Population Normal (%) [11]: 86%
Population Pyknosed Nuclei (%) [11]: 20%
Population Tubulin-Different-Phenotype (%) [11]: 80%
Total Cell Count [11]: 226
Population Apoptotic (%) [12]: 92%
Population Fragmented Nuclei (%) [12]: 35%
Population Healthy Nuclei (%) [12]: 8%
Population Hoechst High Intensity Objects (%) [12]: 23%
Population Membrane Permeable-Phenotype (%) [12]: 25%
Population Mitochondria Different-Phenotype (%) [12]: 25%
Population Mitotic Cells (%) [12]: 7%
Population Normal (%) [12]: 76%
Population Pyknosed Nuclei (%) [12]: 55%
Population Tubulin-Different-Phenotype (%) [12]: 50%
Total Cell Count [12]: 121

Cc1nc(Nc2n[nH]c3c2CN(C(=O)N[C@H](CN(C)C)c2ccccc2)C3(C)C)c2sccc2n1 [PF-03758309]
Population Apoptotic (%) [1]: 82%
Population Fragmented Nuclei (%) [1]: 33%
Population Healthy Nuclei (%) [1]: 48%
Population Hoechst High Intensity Objects (%) [1]: 13%
Population Membrane Permeable-Phenotype (%) [1]: 6%
Population Mitochondria Different-Phenotype (%) [1]: 2%
Population Mitotic Cells (%) [1]: 17%
Population Normal (%) [1]: 86%
Population Pyknosed Nuclei (%) [1]: 18%
Population Tubulin-Different-Phenotype (%) [1]: 2%
Total Cell Count [1]: 216
Population Apoptotic (%) [2]: 60%
Population Fragmented Nuclei (%) [2]: 54%
Population Healthy Nuclei (%) [2]: 37%
Population Hoechst High Intensity Objects (%) [2]: 28%
Population Membrane Permeable-Phenotype (%) [2]: 0%
Population Mitochondria Different-Phenotype (%) [2]: 13%
Population Mitotic Cells (%) [2]: 40%
Population Normal (%) [2]: 71%
Population Pyknosed Nuclei (%) [2]: 8%
Population Tubulin-Different-Phenotype (%) [2]: 13%
Total Cell Count [2]: 83
Population Apoptotic (%) [3]: 62%
Population Fragmented Nuclei (%) [3]: 35%
Population Healthy Nuclei (%) [3]: 51%
Population Hoechst High Intensity Objects (%) [3]: 11%
Population Membrane Permeable-Phenotype (%) [3]: 9%
Population Mitochondria Different-Phenotype (%) [3]: 10%
Population Mitotic Cells (%) [3]: 37%
Population Normal (%) [3]: 88%
Population Pyknosed Nuclei (%) [3]: 12%
Population Tubulin-Different-Phenotype (%) [3]: 32%
Total Cell Count [3]: 240
Population Apoptotic (%) [4]: 40%
Population Fragmented Nuclei (%) [4]: 57%
Population Healthy Nuclei (%) [4]: 25%
Population Hoechst High Intensity Objects (%) [4]: 39%
Population Membrane Permeable-Phenotype (%) [4]: 0%
Population Mitochondria Different-Phenotype (%) [4]: 20%
Population Mitotic Cells (%) [4]: 60%
Population Normal (%) [4]: 60%
Population Pyknosed Nuclei (%) [4]: 16%
Population Tubulin-Different-Phenotype (%) [4]: 33%
Total Cell Count [4]: 98
Population Apoptotic (%) [5]: 70%
Population Fragmented Nuclei (%) [5]: 25%
Population Healthy Nuclei (%) [5]: 53%
Population Hoechst High Intensity Objects (%) [5]: 16%
Population Membrane Permeable-Phenotype (%) [5]: 7%
Population Mitochondria Different-Phenotype (%) [5]: 8%
Population Mitotic Cells (%) [5]: 29%
Population Normal (%) [5]: 83%
Population Pyknosed Nuclei (%) [5]: 20%
Population Tubulin-Different-Phenotype (%) [5]: 7%
Total Cell Count [5]: 181
Population Apoptotic (%) [6]: 75%
Population Fragmented Nuclei (%) [6]: 59%
Population Healthy Nuclei (%) [6]: 33%
Population Hoechst High Intensity Objects (%) [6]: 28%
Population Membrane Permeable-Phenotype (%) [6]: 0%
Population Mitochondria Different-Phenotype (%) [6]: 10%
Population Mitotic Cells (%) [6]: 25%
Population Normal (%) [6]: 71%
Population Pyknosed Nuclei (%) [6]: 6%
Population Tubulin-Different-Phenotype (%) [6]: 0%
Total Cell Count [6]: 82
Population Apoptotic (%) [7]: 67%
Population Fragmented Nuclei (%) [7]: 30%
Population Healthy Nuclei (%) [7]: 54%
Population Hoechst High Intensity Objects (%) [7]: 20%
Population Membrane Permeable-Phenotype (%) [7]: 15%
Population Mitochondria Different-Phenotype (%) [7]: 6%
Population Mitotic Cells (%) [7]: 32%
Population Normal (%) [7]: 79%
Population Pyknosed Nuclei (%) [7]: 15%
Population Tubulin-Different-Phenotype (%) [7]: 40%
Total Cell Count [7]: 254
Population Apoptotic (%) [8]: 100%
Population Fragmented Nuclei (%) [8]: 48%
Population Healthy Nuclei (%) [8]: 45%
Population Hoechst High Intensity Objects (%) [8]: 34%
Population Membrane Permeable-Phenotype (%) [8]: 11%
Population Mitochondria Different-Phenotype (%) [8]: 22%
Population Mitotic Cells (%) [8]: 0%
Population Normal (%) [8]: 65%
Population Pyknosed Nuclei (%) [8]: 6%
Population Tubulin-Different-Phenotype (%) [8]: 44%
Total Cell Count [8]: 92

CN(C)c1ncnc(-c2ccc3nc(Nc4cc(CN5CCN(C(=O)CC(F)(F)F)CC5)ccn4)[nH]c3c2)c1Cl [BAY-440]
Population Apoptotic (%) [3]: 72% and 67%
Population Fragmented Nuclei (%) [3]: 31% and 20%
Population Healthy Nuclei (%) [3]: 51% and 62%
Population Hoechst High Intensity Objects (%) [3]: 10% and 13%
Population Membrane Permeable-Phenotype (%) [3]: 29% and 17%
Population Mitochondria Different-Phenotype (%) [3]: 6% and 3%
Population Mitotic Cells (%) [3]: 27% and 32%
Population Normal (%) [3]: 89% and 86%
Population Pyknosed Nuclei (%) [3]: 17%
Total Cell Count [3]: 282 and 187
Population Apoptotic (%) [4]: 83% and 50%
Population Fragmented Nuclei (%) [4]: 48% and 40%
Population Healthy Nuclei (%) [4]: 41% and 50%
Population Hoechst High Intensity Objects (%) [4]: 24% and 35%
Population Membrane Permeable-Phenotype (%) [4]: 25% and 18%
Population Mitochondria Different-Phenotype (%) [4]: 33% and 18%
Population Normal (%) [4]: 75% and 64%
Population Pyknosed Nuclei (%) [4]: 10% and 9%
Population Tubulin-Different-Phenotype (%) [4]: 50% and 86%
Total Cell Count [4]: 77 and 68
Population Apoptotic (%) [7]: 58% and 50%
Population Fragmented Nuclei (%) [7]: 31% and 22%
Population Healthy Nuclei (%) [7]: 55% and 67%
Population Hoechst High Intensity Objects (%) [7]: 14% and 11%
Population Membrane Permeable-Phenotype (%) [7]: 18% and 10%
Population Mitochondria Different-Phenotype (%) [7]: 7% and 0%
Population Mitotic Cells (%) [7]: 41% and 50%
Population Normal (%) [7]: 85% and 88%
Population Pyknosed Nuclei (%) [7]: 12% and 10%
Total Cell Count [7]: 290 and 193
Population Apoptotic (%) [8]: 75% and 37%
Population Fragmented Nuclei (%) [8]: 52% and 48%
Population Healthy Nuclei (%) [8]: 39% and 32%
Population Hoechst High Intensity Objects (%) [8]: 37% and 36%
Population Membrane Permeable-Phenotype (%) [8]: 22% and 14%
Population Mitotic Cells (%) [8]: 25% and 62%
Population Normal (%) [8]: 62% and 63%
Population Pyknosed Nuclei (%) [8]: 8% and 18%
Total Cell Count [8]: 74 and 68
